Measured values published in ChEMBL document CHEMBL1151235, “Bromophenol derivatives from the red alga Rhodomela confervoides” (J Nat Prod, 2004).

What was measured:
Bel-7402 = experiment: Cytotoxicity against human Bel7402 cells by MTT assay; assay type: functional, cell-based
In short: (§1)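 Panel of human tumour lines: A549 lung adenocarcinoma, BGC-823 stomach cancer, MCF-7 breast cancer, Bel7402 hepatoma and HCT-8 colon cancer. Activity reported as IC50 in μg/mL.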

MCF7 = experiment: Cytotoxicity against human MCF7 cells by MTT assay; assay type: functional, cell-based; in short: as §1
A549 = experiment: Cytotoxicity against human A549 cells by MTT assay; assay type: functional, cell-based; in short: as §1
BGC-823 = experiment: Cytotoxicity against human BGC823 cells by MTT assay; assay type: functional, cell-based; in short: as §1
HCT-8 = experiment: Cytotoxicity against human HCT8 cells by MTT assay; assay type: functional, cell-based; in short: as §1
Candida albicans = experiment: Antimicrobial activity against Candida albicans; assay type: functional
In short: (§2)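 Whole-organism tests on S. aureus, E. coli and the yeast C. albicans. Potency reported as MIC50 in μg/mL.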

Escherichia coli = experiment: Antimicrobial activity against Escherichia coli; assay type: functional; in short: as §2
Staphylococcus aureus = experiment: Antimicrobial activity against Staphylococcus aureus; assay type: functional; in short: as §2

| Compound | IC50 (Bel-7402) [µg/mL] | IC50 (MCF7) [µg/mL] | IC50 (A549) [µg/mL] | IC50 (BGC-823) [µg/mL] | IC50 (HCT-8) [µg/mL] | MIC (Candida albicans) [µg/mL] | MIC (Escherichia coli) [µg/mL] | MIC (Staphylococcus aureus) [µg/mL] |
| --- | --- | --- | --- | --- | --- | --- | --- | --- |
| CC(=O)/C=C/c1cc(O)c(O)c(Br)c1Br | > 10 | > 10 | > 10 | > 10 | > 10 |  |  |  |
| COc1c(O)cc(C(Cc2cc(O)c(O)c(Br)c2Br)C(=O)O)cc1Br (configuration not stated) | > 10 | > 10 | > 10 | > 10 | > 10 | > 100 | > 100 | > 100 |
| COC(=O)Cc1cc(O)c(OC)c(Br)c1 | > 10 | > 10 | > 10 | > 10 | > 10 | > 100 | > 100 | > 100 |
| C[S+]([O-])Cc1cc(O)c(O)c(Br)c1Br (configuration not stated) | > 10 | > 10 | > 10 | > 10 | > 10 | > 100 | > 100 | > 100 |
| COC(=O)C(Cc1cc(O)c(O)c(Br)c1Br)c1cc(O)c(OC)c(Br)c1 (configuration not stated) | > 10 | > 10 | > 10 | > 10 | > 10 |  |  |  |
| COc1c(O)cc(C(=O)O)cc1Br | > 10 | > 10 | > 10 | > 10 | > 10 | > 100 | > 100 | > 100 |
